Screening data from PubChem.
Most compounds without a hit are left out; they make up all but 2.5% or so of the library.
Beta2AR agonist: activates human beta-2 adrenergic receptor causing internalization; P07550; Am2.2-beta2AR cells, FAP receptor internalization, flow cytometry; response, % (concentration not given with the values); hit rate 0.43% among 340,000; AID 504454;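 active means response above a set limit, near 3 SD of response in nonfluorescent compounds, cut at about 42% in these data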
Target sequence (P07550 whole entry, looked up): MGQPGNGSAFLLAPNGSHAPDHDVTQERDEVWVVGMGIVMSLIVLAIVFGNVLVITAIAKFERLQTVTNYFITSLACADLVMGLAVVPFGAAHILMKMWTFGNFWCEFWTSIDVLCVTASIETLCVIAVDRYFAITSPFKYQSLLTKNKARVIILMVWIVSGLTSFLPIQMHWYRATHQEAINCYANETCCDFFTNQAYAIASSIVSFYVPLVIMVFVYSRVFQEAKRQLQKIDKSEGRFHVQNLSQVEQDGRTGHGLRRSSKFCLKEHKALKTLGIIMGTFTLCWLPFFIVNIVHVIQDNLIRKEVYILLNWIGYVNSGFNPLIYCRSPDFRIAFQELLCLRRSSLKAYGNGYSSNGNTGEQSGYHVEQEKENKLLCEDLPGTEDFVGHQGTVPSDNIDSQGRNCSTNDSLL
NadD inh: blocks S. aureus nicotinate mononucleotide adenylyltransferase | purified NadD enzyme, colorimetric absorbance read-out | hit rate 0.78% among 360,000 | inhibition, % at 20 µM; in the data active means inhibition above about 26%
ABHD5 PLIN5 PPI: ABHD5-PLIN5 protein interaction inhibition | inhibition, % at 4 µM | Split G. princeps luciferase complementation, luminescence, 4 h | hit rate 0.78% among 360,000 | AID 602281;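 active means inhibition above the mean inhibition across every tested compound plus 3 SD, cut at about 22% in these data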;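 further: 0% = DMSO only wells and the 100% control is not disclosed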
GRK2 aptamer HTS: blocks RNA aptamer binding to human GRK2. P25098. bead flow cytometry, FAM-aptamer displacement from GRK2. inhibition of aptamer binding, % at 10 µM. hit rate 0.59% among 330,000;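 active means inhibition of aptamer binding above 40%, roughly 3 SD of noise, on plates passing a quality check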;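 further: median bead fluorescence of bound FAM aptamer so fluorescent compounds give negative values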
SENP1 FRET inh: SENP1 (human) catalytic domain inhibition. recombinant SENP1 catalytic domain, CyPet-SUMO1-YPet FRET cleavage. AID 624204. inhibition, % at 10 µM. hit rate 0.21% among 360,000. Q9P0U3;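 active means inhibition at least 30% at 10 µM, raw YFP signal under a set limit, fluorescence ratio 0.5 to 1.5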;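 further: 0% = enzyme with DMSO and 100% = no enzyme wells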
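Controls: no-enzyme wells low, DMSO-plus-enzyme wells high control. Test system: human recombinant His6-tagged SENP1 catalytic domain enzyme. Reagent: SFCypet-SUMO1-SFYpet FRET protein substrate, 25 nM final. Doses: one dose per compound, 10 µM, 0.5% DMSO. Detection: FRET, CFP and YFP emission. Timing: 50 min reaction at room temperature.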
Beta2AR ag CP1: agonists of human beta-2 adrenergic receptor; percent response (surface receptor), % at 10 µM; shares compounds with Beta2AR agonist; Am2.2-beta2AR cells, FAP surface receptor, flow cytometry; hits give low values; hit rate 25% among 1,100;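 active means surface receptor percent response at or below 58%, roughly 3 SD from nonfluorescent compounds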
B2AR FAP counter: flagged in Am2.2 fluorescence counterscreen for beta-2AR agonists. 1,100 tested, under 10 active. AID 588765. shares compounds with Beta2AR agonist. calls only at 10 µM. Am2.2 cells, FAP fluorogen flow cytometry; hits give low values;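 active means percent response below a set limit in fluorescence channel 1 and below 50% in channel 8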
An asterisk follows results filed as active; i = inactive; x = not tested or not shown.

SMILES	Beta2AR agonist	NadD inh	ABHD5 PLIN5 PPI	GRK2 aptamer HTS	SENP1 FRET inh	Beta2AR ag CP1	B2AR FAP counter
CCN1/C(=C2/OC(=S)N(C)C2=O)Sc2ccccc21	-14	0	7	x	-29	x	x
COc1ccc(N2CCN(C(=O)CN(C)S(=O)(=O)c3cc(C)ccc3OC)CC2)cc1	4	-7	1	1	-1	91	i
CCCc1cc(=O)n2c(nc3ccccc32)[nH]1	68*	3	4	4	0	95	i
CC1(C)C2CCC1(CS(=O)(=O)N1CCN(c3ccccc3F)CC1)C(=O)C2 (centres undefined)	72*	6	-1	0	1	112	i
CCS(=O)(=O)c1ncc(Cl)c(C(=O)Nc2ccccc2OC)n1	23	-1	8	0	2	x	x
CCCc1nc2oc3c(NCCCN(C)C)ncnc3c2c2c1CCCC2	18	-6	5	0	-1	152	i
O=C(c1ccc(F)cc1F)N1CCN(c2ncccn2)CC1	1	0	-1	4	0	x	x
CCC1CCCCN1CCCNC(=O)c1ccc(/C=C2/Sc3ccccc3NC2=O)cc1 (centres undefined)	44*	4	18	0	-62	108	i
CC1(C)Cc2c(c(-c3ccco3)nc3sc4c(NCC5CCCO5)ncnc4c23)CO1 (centres undefined)	83*	0	6	0	-34	10*	i
CC1C/C(=N\NC(N)=S)c2cc(Cl)ccc2S1 (centres undefined)	2	5	-5	0	2	114	i
CN(CC(=O)N1CCN(c2ccc(F)cc2)CC1)S(=O)(=O)c1ccc(F)cc1	-3	3	-4	0	2	120	i
Cc1ccc([C@@H]2CC=C(C(=O)O)[C@H](c3cccc(F)c3)N2S(=O)(=O)c2ccccc2C)cc1	1	3	2	5	1	x	x
CCC(=O)Nc1ccc(-c2nn3c(C)nnc3s2)cc1C	60*	0	7	2	4	80	i
CN(C)c1nc(SCc2ccccc2Cl)nc2c1CCCC2	43*	-10	-5	1	0	131	i
O=C(NC1CCCC1)c1cc(COc2ccc3ncccc3c2)on1	-7	-1	-7	0	0	x	x
O=C(CCCCCn1c(=O)[nH]c2ccsc2c1=O)NCc1ccc(F)cc1	109*	4	1	2	0	1.5*	i
CC(C)(C)OC(=O)N1CCC(C(=O)Nc2ccc(C(=O)NCCc3ccccc3)cc2)CC1	1	1	9	x	1	x	x
COc1ccc(NS(=O)(=O)c2ccc3c(c2)N(C(C)=O)CCO3)cc1	0	-8	2	2	0	x	x
COc1cc2c(cc1Cl)C(=O)C(F)(c1ccccc1)C(=O)N2 (centres undefined)	81*	2	-3	0	-2	13*	i
CCn1c2ccccc2c2cc(Nc3cc(C)nc4ncnn34)ccc21	42*	14	8	5	5	58	i
